Values joined by “and” are separate entries in the source; they are usually repeats but may differ in a detail not shown here. Equal values may be shown once.
Columns and labels:
[1] = BCS/BDDCS classification and permeability; format: physicochemical
Solubility = format: physicochemical
[2] = Safety and tolerability, SAD study; format: in vivo, human; conditions: healthy volunteers, single oral dose up to 600 mg
Method in brief: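 First-in-human, single-centre, randomised, double-blind, placebo-controlled interleaved-cohort study: 17 healthy men and women in 2 cohorts with 4 periods each. Single oral doses from 1 to 600 mg given fasted, at least 14 days apart. Safety and tolerability assessed before and after dosing and at various time points.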

[3] = Safety and tolerability, MAD study; format: in vivo, human; conditions: healthy volunteers, doses up to 200 mg BID for 7 days
Method in brief: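 Single-centre, randomised, double-blind, placebo-controlled MAD study: 22 healthy men and women dosed with food, single dose on day 1, then BID (50, 100, 200 mg) or OD (100 mg) on days 3–9. Active and placebo assigned 6:3. Safety and tolerability assessed before and after dosing and at various time points.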

Single ascending dose = format: in vivo, human
Method in brief: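 SAD study in healthy volunteers: micronised drug in hard-gelatine capsules without excipients, given orally after an overnight fast of at least 8 h (1, 3, 30, 100, 300, 600 mg), or 100 mg after a high-fat high-calorie breakfast. Plasma (K3EDTA) sampled 0.5–48 h after dosing and assayed by LC-MS/MS (1.00–1000 ng/mL). Parameters derived by noncompartmental analysis.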

human P‐gp = human P‐gp (Homo sapiens, UniProt P08183); assay: In vitro P-gp transport studies; format: in vitro ADME; conditions: up to RO5459072 concentrations of 100 μM; data held on files at Roche
Sequence of human P‐gp (P08183 whole entry): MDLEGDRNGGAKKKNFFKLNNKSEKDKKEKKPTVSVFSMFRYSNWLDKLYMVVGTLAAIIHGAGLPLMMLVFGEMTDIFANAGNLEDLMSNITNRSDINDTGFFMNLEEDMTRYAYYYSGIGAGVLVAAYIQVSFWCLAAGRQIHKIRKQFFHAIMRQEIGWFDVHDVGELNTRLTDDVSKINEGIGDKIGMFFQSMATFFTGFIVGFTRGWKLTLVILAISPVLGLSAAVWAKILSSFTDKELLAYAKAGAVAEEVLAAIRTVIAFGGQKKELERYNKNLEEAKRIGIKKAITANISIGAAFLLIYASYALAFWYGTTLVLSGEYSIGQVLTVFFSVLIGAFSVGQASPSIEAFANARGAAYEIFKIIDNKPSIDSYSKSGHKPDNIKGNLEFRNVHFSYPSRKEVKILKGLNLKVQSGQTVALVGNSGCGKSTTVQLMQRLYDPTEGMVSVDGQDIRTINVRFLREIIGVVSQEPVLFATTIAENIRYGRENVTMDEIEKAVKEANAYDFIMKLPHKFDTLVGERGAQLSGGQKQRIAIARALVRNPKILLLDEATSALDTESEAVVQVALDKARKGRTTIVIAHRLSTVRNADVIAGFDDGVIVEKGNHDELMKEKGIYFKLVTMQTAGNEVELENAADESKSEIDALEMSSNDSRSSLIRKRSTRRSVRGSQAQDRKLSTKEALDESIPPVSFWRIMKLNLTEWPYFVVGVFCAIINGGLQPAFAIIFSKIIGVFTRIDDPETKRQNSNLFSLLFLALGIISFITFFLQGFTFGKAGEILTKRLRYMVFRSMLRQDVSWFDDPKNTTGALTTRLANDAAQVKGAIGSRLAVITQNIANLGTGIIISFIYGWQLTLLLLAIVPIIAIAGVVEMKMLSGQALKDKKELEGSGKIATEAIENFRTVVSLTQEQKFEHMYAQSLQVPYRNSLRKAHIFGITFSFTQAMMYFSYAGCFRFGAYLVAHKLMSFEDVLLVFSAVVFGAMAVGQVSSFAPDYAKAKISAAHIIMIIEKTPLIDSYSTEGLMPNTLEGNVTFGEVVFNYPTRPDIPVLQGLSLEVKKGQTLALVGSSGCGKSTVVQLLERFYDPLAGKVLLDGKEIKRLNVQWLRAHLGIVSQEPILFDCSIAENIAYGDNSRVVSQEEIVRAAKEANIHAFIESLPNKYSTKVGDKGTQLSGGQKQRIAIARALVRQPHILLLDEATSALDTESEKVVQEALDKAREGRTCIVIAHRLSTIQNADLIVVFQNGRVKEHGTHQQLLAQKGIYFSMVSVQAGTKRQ

metabolic enzyme = assay: In vitro enzymology studies, time-dependent metabolic enzyme inhibition; format: in vitro ADME; conditions: RO5459072 and its metabolites; data held on files at Roche
[4] = Excretion after intravenous dose in rats; format: in vivo; conditions: data held on files at Roche
[5] = Population compartmental PK model; format: in vivo, human
Method in brief: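 Pooled first-dose plasma concentrations (816 samples) from 39 healthy volunteers, SAD (fasted 1–600 mg; fed 100 mg) and MAD (fed 50–200 mg). Analysed in NONMEM 7.3 with ADVAN9 and first-order conditional estimation. 1- and 2-compartment models tested, with first-order absorption with or without lag time or transit compartments. IIV log-normal. Visual predictive checks used 500 simulations. Reported as estimate (% RSE).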

cathepsin‐S = assay: Inhibition of cathepsin-S enzyme activity throughout the dosing interval; format: in vivo, human; conditions: 50 mg dose
Multiple ascending dose = format: in vivo, human
Method in brief: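 MAD study in healthy men and women: oral doses of 50, 100 or 200 mg or placebo (6:3), given with food; first dose on day 1. Plasma (K3EDTA) sampled 0.5–48 h after the first dose. Test compound measured by liquid–liquid extraction and LC-MS/MS, calibration range 1.00–1000 ng/mL. Linearity judged from dose-normalised concentration–time profiles.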

[6] = interindividual variability, CV% (% RSE) [shrinkage]

- Biopharmaceutics Classification System class [1]: 2
- permeability [1]: highly permeable
- solubility (Solubility): < 20 µg/mL
- Tmax (Single ascending dose; both, human, plasma, oral, 100 mg, Tmax, fed): 5 h
- half-life (Single ascending dose; both, human, plasma, oral, 600 mg, noncompartmental analysis apparent terminal half-life, fasted, highest doses between 100 and 600 mg): 13 to 16 h
- increase in systemic exposure with dose (Single ascending dose; fasted, doses <10 mg): more than dose proportional
- increase in systemic exposure with dose (Single ascending dose; fasted, doses >30 mg): less than dose proportional
- Tmax delay fed versus fasted (Single ascending dose; fed later than fasted): approximately 1 hour
- decrease of estimated average half-life by food (noncompartmental analysis) (Single ascending dose; fed versus fasted): approximately 4 hours
- saturability of human P-gp (human P‐gp): not saturable
- time-dependent metabolic enzyme inhibition (metabolic enzyme): absence
- fraction of dose found unchanged in the faeces [4]: 50%
- CL/F, apparent total clearance ([5]; fasted and fed conditions, estimate (% RSE)): 9.38 (3.65) L h^−1
- kaFaPI, first-order absorption rate constant of the proximal intestine ([5]; fasted, doses > 3 mg (10 to 600 mg), estimate (% RSE)): 2.05 h^−1 and 2.05 (6.29) h^−1
- kaFaDI, first-order absorption rate constant of the distal intestine ([5]; fasted, doses > 3 mg, estimate (% RSE)): 0.065 h^−1 and 0.065 (9.31) h^−1
- apparent fraction of the total dose absorbed from the distal intestine ([5]; fasted, on average for doses between 10 and 600 mg): ~ 16%
- IIV of D50 [5, 6]: 38.5% (27.3) [40.9%] CV%
- IIV of FFaDI [5, 6]: 32.1% (38.9) [41.0%] CV%
- IIV of Vc/F [5, 6]: 24.0% (15.0) [14.6%] CV%
- IIV of kaFaPI for doses > 3 mg [5, 6]: 33.8% (13.8) [2.44%] CV%
- IIV of kaFe [5, 6]: 39.2% (14.8) [4.21%] CV%
- half-life (Multiple ascending dose; both, human, plasma, oral, average estimated terminal half-lives, fed, 50 mg, 100 mg, 200 mg doses): 8 to 10 h
- PK linearity (Multiple ascending dose; fed condition from 50 to 100 mg): linear
Structure (SMILES): Cn1cc(-c2ccc(S(=O)(=O)[C@@H]3C[C@@H](C(=O)NC4(C#N)CC4)N(C(=O)C4(C(F)(F)F)CC4)C3)c(C(F)(F)F)c2)cn1 [RO5459072]
- tolerability [2]: similarly tolerated to placebo
- tolerability [3]: tolerated similarly to placebo
- inhibition of cathepsin-S enzyme activity in average throughout the dosing interval (cathepsin‐S): about 93%
